Only some compounds are listed: those with a hit (about 2.4% of all), similar ones and a draw of the others.
aDG glyco up – alpha-DG glycosylation activation; activation, % at 10 µM; 0.22% of 360,000 active; Pro5-aDG cells, alpha-DG glycosylation AlphaScreen (IIH6); 0% Pro5, 100% B10-LARGE cell signal;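 active means activation of at least 8% versus controls, or a plate z-score of at least 8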;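 further: Pro5 are CHO cells carrying HIG-tagged alpha-DG that lacks glycosylation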
MC4R antagonist – antagonists of human melanocortin 4 receptor (MC4R). P32245. MC4R-expressing cells, MTII-stimulated cAMP, LANCE TR-FRET. inhibition, % at 6.5 µM. 0.48% of 360,000 active. AID 540295;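 active means inhibition above its plate's cutoff, the mean of tested wells on that plate plus 3 SD, cut at about 29% in these data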
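system = U2OS cells with stable human MC4R expression | also added = Melanotan II challenge after compound preincubation | dosing = one concentration, 6.5 µM nominal | incubation = compound 30 min, challenge 1 h, detection 1 h | measured by = TR-FRET with Eu-cAMP and labeled anti-cAMP, 671 nm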
MC4R barr agon – human MC4R agonism via beta-arrestin; P32245; U2OS MC4R beta-arrestin complementation, luminescence; percent of melanotan II response, DMSO zero; activation, % at 8.9 µM; 0.98% of 360,000 active; AID 540308;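 active means activation above a per-plate cutoff, the mean activation of sample wells on that plate plus 3 SD, cut at about 8% in these data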
H9c2 TAG inh – reduces triacylglycerol accumulation in H9c2 cells; Nile Red lipid (TAG) fluorescence; cells loaded with 200 µM oleic acid; inhibition, % at 12.5 µM; 0.66% of 230,000 active; AID 651582;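 active means pattern-corrected inhibition of lipid staining of at least 50% with the nuclear-stain viability signal not falling by more than 50%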
TbMetRS inhib – blocks T. brucei methionyl-tRNA synthetase activity. purified T. brucei MetRS, ATP depletion, Kinase-Glo luminescence. inhibition, % at 11.9 µM. 0.4% of 360,000 active. AID 624268;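 active means inhibition above a per-plate cutoff of the control wells' mean inhibition plus 3 SD, cut at about 5.5% in these data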
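Dosing: 11.9 µM single point; system: parasite MetRS enzyme; technique: luminescence of leftover ATP; times: 15 min enzyme-compound preincubation, 2 h reaction, 10 min detection, 25 °C; replicates: each compound tested once; read-out basis: percent inhibition relative to median high and low control wells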
NTR1 agonist – activates human neurotensin receptor 1; NTR1-U2OS beta-arrestin-GFP spot imaging, agonist mode; activation, % at 20 µM; 0.17% of 330,000 active; AID 493036;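 active means activation at or above 40% of the spot to cytoplasm intensity ratio, with at least 20 cells analyzed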
Target sequence (P30989 whole entry, looked up): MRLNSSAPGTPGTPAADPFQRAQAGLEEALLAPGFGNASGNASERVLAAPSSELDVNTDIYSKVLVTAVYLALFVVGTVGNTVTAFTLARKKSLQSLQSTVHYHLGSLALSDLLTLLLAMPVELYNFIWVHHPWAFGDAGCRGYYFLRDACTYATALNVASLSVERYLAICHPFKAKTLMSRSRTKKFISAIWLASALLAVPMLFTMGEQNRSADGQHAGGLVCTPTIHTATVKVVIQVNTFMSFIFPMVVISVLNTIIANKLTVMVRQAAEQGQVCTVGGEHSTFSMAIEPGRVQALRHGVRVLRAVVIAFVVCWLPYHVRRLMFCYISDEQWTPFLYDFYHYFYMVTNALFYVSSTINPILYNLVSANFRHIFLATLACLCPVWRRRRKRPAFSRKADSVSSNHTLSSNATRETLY
MC4R barr conf – human MC4R beta-arrestin agonism confirmation. shares compounds with MC4R barr agon. U2OS MC4R beta-arrestin recruitment, luminescence; scaled DMSO 0%, Melanotan II 100%. activation, % at 8.9 µM. 31% of 2,400 active. AID 602192;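 active means mean activation across replicates above the hit cutoff set in the earlier primary screen, cut at about 8% in these data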
MOR DOR agonist – counter-screen for MC4R agonists: agonists of mu-delta opioid heterodimer; shares compounds with MC4R barr agon; U2OS PathHunter beta-arrestin, beta-gal luminescence; percent of deltorphin B response, DMSO zero; activation, % at 9.2 µM; 5.8% of 2,400 active; AID 602194;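 active means mean activation across replicates exceeds the hit threshold derived in the earlier primary screen, cut at about 18% in these data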
A number is an active result; - = inactive; . = not tested or not shown.

SMILES	aDG glyco up	MC4R antagonist	MC4R barr agon	H9c2 TAG inh	TbMetRS inhib	NTR1 agonist	MC4R barr conf	MOR DOR agonist
Cc1ccc(NC2=CC(=O)C(=O)c3ccccc32)cc1	-	-	-	.	-	-	.	.
Cc1cc(C=C2C(=O)c3ccccc3C2=O)c(C)n1C	-	-	21	.	-	-	-	-
Cc1cnc(CNc2nc3cc(-c4ccccc4C)sc3c(=O)n2C)cn1	-	-	-	-	-	.	.	.
CC(=O)Nc1cc(-c2ccccc2N(C)C)cn2c(-c3ccccc3)cnc12	-	-	18	-	-	.	32	-
CCCCCCCNC(=O)C1(CC2CC(c3ccc(Cl)cc3)=NO2)CCNCC1 (centres undefined)	-	-	9.7	-	-	-	24	-
COc1ccccc1CNCC(O)Cn1c2ccccc2c2ccccc21 (centres undefined)	-	-	10	-	-	-	21	21
CC1=C(C(=O)N2CCCCCC2)CC(CC(=O)NC2CCCCC2)C(=O)N1Cc1ccc(F)cc1 (centres undefined)	-	.	.	.	-	.	.	.
COc1ccc(NC(=O)COC(=O)c2ccc3c(c2)OCCO3)cc1OC	-	-	17	-	-	-	9.0	-
COCC(=O)Nc1c(C(=O)Nc2ccccc2OC)oc2ccccc12	-	-	22	.	-	-	-	-
O=C(NCC(F)(F)F)c1cc2c(c(-c3cccc(-c4ccccc4F)c3)n1)[C@H](CCO)N(C(=O)CC1CC1)C2	-	.	.	.	-	.	.	.
CCOC(=O)c1ccc(NC(=O)Cn2cc3c(n2)CCC(C)C3)cc1 (centres undefined)	-	-	13	.	-	-	-	-
Cc1cccc(NC(=O)c2nc[nH]c2C(=O)NCCCCCNC(=O)OC(C)(C)C)c1	-	-	9.7	-	-	-	-	-
CNC(=O)Cn1ncc2c(C)n(Cc3ccc(C)cc3)c(C)c2c1=O	-	-	-	.	-	-	.	.
Cc1ccc(S(=O)(=O)NCc2ccccc2Br)cc1	-	.	.	.	-	.	.	.
Cn1c(SCC(=O)Nc2cccc(Br)c2)nnc1-c1cc2ccccc2o1	-	-	11	.	-	-	-	-
O=c1c2ccccc2[nH]c2ccccc12	-	-	-	.	-	-	.	.
CCCC1NC(=O)c2cccnc2-n2c1nc1ccc(Br)cc1c2=O (centres undefined)	-	-	-	-	-	.	.	.
Cc1ccc2[nH]c(=O)c3cc(C(=O)N(CCCOC(C)C)Cc4ccco4)sc3c2c1	-	-	35	-	-	-	34	-
Cc1ccc(C2=NN(C(=O)c3cccs3)C(c3ccccc3O)C2)cc1 (centres undefined)	-	-	18	-	-	-	30	-
O=C(NNC(=O)c1ccccc1F)c1ccc(-n2cncn2)c([N+](=O)[O-])c1	-	-	-	-	-	-	.	.
CCCNc1c(NS(=O)(=O)c2ccc(C(C)(C)C)cc2)c(=O)oc2ccccc12	-	-	11.0	.	-	-	-	-
C=CCNC(=S)N/N=C/c1cn(-c2ccccc2)nc1-c1ccc(OC)cc1	-	-	15	.	-	-	-	-
COC(=O)c1nc[nH]c1[N+](=O)[O-]	-	-	-	-	-	.	.	.
COc1ccc(C)cc1N=Nc1ccc(O)c2ncccc12	-	-	-	.	-	.	.	.
NC(Cc1ccc(Cl)cc1)c1csc(NC(=O)Nc2ccccc2-c2ccccc2)n1 (centres undefined)	-	-	19	-	-	.	11	-
SMILES	aDG glyco up	MC4R antagonist	MC4R barr agon	H9c2 TAG inh	TbMetRS inhib	NTR1 agonist	MC4R barr conf	MOR DOR agonist
Cc1ccccc1Nc1nnc(SCC(=O)c2c(N)n(C)c(=O)n(C)c2=O)s1	-	-	-	-	-	-	.	.
OCc1cccc(-c2cnc3c(Nc4cccc(OC(F)(F)C(F)F)c4)nccn23)c1	-	-	-	-	-	.	.	.
COc1ccc(/C=N/NC(=O)c2cc(Br)ccc2O)cc1Cn1cc(Cl)cn1	-	-	-	.	-	-	.	.
O=C(Nc1ccc2c(c1)OCCO2)C1c2ccccc2OCC(=O)N1Cc1ccco1 (centres undefined)	-	.	.	.	-	.	.	.
C[C@@H](NC(=O)[C@@H]1CCCN1C(=O)[C@@H]1CCCN1C(=O)c1ccccc1)c1ccccc1	-	.	.	.	-	.	.	.
O=C(COC(=O)c1ccccc1Nc1ccccc1)NCc1ccccc1Cl	-	-	16.3	.	-	-	10.5	-
COc1cc(C#Cc2c(-c3cncn3C)n(C)c3ccc(-c4ccc(CN5CCOCC5)cc4)cc23)cc(OC)c1	-	-	-	-	-	-	.	.

From PubChem
